Measurements as given in ChEMBL document CHEMBL1649472, “Soft-tissue penetration of ceftobiprole in healthy volunteers determined by in vivo microdialysis” (Antimicrob Agents Chemother, 2009).
Converted amounts (≈) assume the structure as drawn. One block for each molecule: values may come before it.

Assays:
[1] = AUC in plasma of healthy human at 500 mg, po administered at tablet formulation with maximum release by microdialysis; format: ADME, organism-based
[2] = AUC in plasma of healthy human at 750 mg. po administered at tablet formulation with maximum release by microdialysis; format: ADME, organism-based
[3] = AUC in plasma of healthy human at 500 mg, po administered at tablet formulation with immediate release by microdialysis; format: ADME, organism-based
[4] = AUC in plasma of healthy human at 400 mg, po by microdialysis; format: ADME, organism-based
[5] = AUC (0 to infinity) in plasma of healthy human at […] up to 12 hrs; format: ADME; design: time infinity
In short: (§1)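 Twelve healthy volunteers received a single 500 mg dose as a 2-h i.v. infusion. K2EDTA blood was drawn from the opposite arm from predose to 24 h over 13 timepoints. Plasma was precipitated with acetonitrile/formic acid and perchloric acid. Protein binding was measured by ultrafiltration at 2 and 12 h, and free levels were derived per subject. Analysis was noncompartmental: linear-trapezoidal AUC, with λz from terminal-phase regression.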

[6] = Volume of distribution at steady state in plasma of healthy human at […] […]; format: ADME, organism-based; conditions: read-out: Vdss; in short: as §1
Staphylococcus aureus = assay: Antibacterial activity against methicillin-resistant Staphylococcus aureus; format: functional
Streptococcus pneumoniae = assay: Antibacterial activity against penicillin-resistant Streptococcus pneumoniae; format: functional
[7] = Cmax in adipose tissue of healthy human at 200 mg/l administered via microdialysis probe up to 12 hrs; format: ADME, organism-based
In short: (§2)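 Twelve healthy volunteers were given a single 500 mg dose as a 2-h i.v. infusion. Microdialysis probes in skeletal muscle and s.c. adipose tissue were perfused with lactated Ringer's at 1.5 μl/min. Each probe was calibrated by retrodialysis with drug at 200 mg/liter, followed by a 4-h washout. Dialysate was collected every 20 min to 12 h, then at 16 and 24 h, and assayed by HPLC-UV. Values were recovery-corrected and analysed noncompartmentally.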

[8] = Half life in adipose tissue of healthy human at 200 mg/l administered via microdialysis probe up to 12 hrs; format: ADME, tissue-based; in short: as §2
[9] = AUClast in adipose tissue of healthy human at 200 mg/l administered via microdialysis probe up to 12 hrs; format: ADME; design: time < 12 hr; in short: as §2
[10] = AUC (0 to infinity) in adipose tissue of healthy human at 200 mg/l administered via microdialysis probe up to 12 hrs; format: ADME; design: time infinity; in short: as §2
[11] = Cmax in muscle of healthy human at 200 mg/l administered via microdialysis probe up to 12 hrs; format: ADME, organism-based, Muscle tissue; in short: as §2
[12] = Half life in muscle of healthy human at 200 mg/l administered via microdialysis probe up to 12 hrs; format: ADME, tissue-based, Muscle tissue; in short: as §2
[13] = AUClast in muscle of healthy human at 200 mg/l administered via microdialysis probe up to 12 hrs; format: ADME, tissue-based, Muscle tissue; design: time < 12 hr; in short: as §2
[14] = AUC (0 to infinity) in muscle of healthy human at 200 mg/l administered via microdialysis probe up to 12 hrs; format: ADME, tissue-based, Muscle tissue; design: time infinity; in short: as §2
[15] = Ratio of AUC in adipose tissue to fAUC in plasma of healthy human at 200 mg/l administered via microdialysis probe up to 12 hrs; format: ADME; conditions: other
[16] = fT>MIC in adipose tissue of healthy human at 500 mg, iv by microdialysis
[17] = fT>MIC in skeletal muscle of healthy human at 500 mg, iv by microdialysis

- AUC [1]: 13700 ng·h/mL
- AUC [2]: 22100 ng·h/mL
- AUC [3]: 17600 ng·h/mL
Structure (SMILES): N[C@@H](C(=O)N[C@@H]1C(=O)N2C(C(=O)O)=C(Cl)CS[C@H]12)c1ccccc1 [CEFACLOR ANHYDROUS]

- AUC [4]: 25600 ng·h/mL
Structure (SMILES): C=CC1=C(C(=O)O)N2C(=O)[C@@H](NC(=O)/C(=N\OCC(=O)O)c3csc(N)n3)[C@H]2SC1 [CEFIXIME]

- AUC [4]: 22400 ng·h/mL
Structure (SMILES): COCC1=C(C(=O)O)N2C(=O)[C@@H](NC(=O)/C(=N\OC)c3csc(N)n3)[C@H]2SC1 [CEFPODOXIME]

Structure (SMILES): Nc1nc(/C(=N/O)C(=O)N[C@@H]2C(=O)N3C(C(=O)O)=C(/C=C4\CCN([C@@H]5CCNC5)C4=O)CS[C@H]23)ns1 [CEFTOBIPROLE]
- AUC(0-inf) [5]: 98000 ng·h/mL
- Vd [6]: 14.6 L
- MIC90 (Staphylococcus aureus): 2 µg/mL (≈ 3.74 µM)
- MIC90 (Streptococcus pneumoniae): 2 µg/mL (≈ 3.74 µM)
- Cmax [7]: 9610 ng/mL
- half-life [8]: 2.56 h
- AUC(0-t) at 12 h [9]: 34300 ng·h/mL
- AUC(0-inf) [10]: 36500 ng·h/mL
- Cmax [11]: 14000 ng/mL
- half-life [12]: 2.61 h
- AUC(0-t) at 12 h [13]: 50600 ng·h/mL
- AUC(0-inf) [14]: 53200 ng·h/mL
- Ratio AUC [15]: 0.49
- Efficacy [16]: 35.1%
- Efficacy [17]: 53.6%
